Only some compounds are listed: those with a hit (about 8.9% of all), similar ones and a draw of the others.
MT stabilize HCS: microtubule stabilizers in HeLa cells, primary screen, imaging, high-content imaging; HeLa tubulin immunostaining HCS, 24 h; share of cells brighter than vehicle mean+2SD; % tubulin-high responders, % at 10 µM; actives 0.83% (n = 200,000); AID 2205, 2009;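 active = plate Z-score above 3 for both tubulin-high and condensed-nucleus cell shares, with cell loss under 80%, at 10 µM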;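 also: anti alpha tubulin signal scored within the nucleus-defined area of each cell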
Dynein transport: inhibitors of GR-EGFP nuclear translocation, primary screen, dynein cargo transport inhibitor project, imaging, high-content, 3617.4 mouse cells | test concentration mostly 20 µM; stimulated with dexamethasone, 1 µM; hits give low values | z-score, hits read low | actives 0.47% (n = 220,000) | AID 1381, 2008;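 active = plate z-score of nuclear minus cytoplasmic receptor signal below a set negative limit, without overly bright fluorescence or cell loss, cut at about -3.5 in these data, passing the limit was not always enough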;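 also: z-score of nuclear minus cytoplasmic ring GR-EGFP intensity difference per well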
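Buffer or medium: Induction medium lacking tetracycline, stripped serum | Also added: Dexamethasone agonist, 1.0 µM final, for 30 min | Timing: 48 h induction, 1 h compound, 30 min dex at 37 °C | Detection: Formaldehyde fixation, Hoechst nuclear stain, 10x automated fluorescence imaging | Measure: Nuclear versus cytoplasmic GR-EGFP signal, averaged per well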
b-catenin transl: modulators of beta-catenin nuclear translocation, primary screen, imaging, HeLa cells, immunofluorescence, high-content. nuclear translocation activity, % at 5 µM. actives 0.3% (n = 190,000). AID 1665, 2009;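 active = nuclear translocation activity above 50% at 5 µM, with a well cell count of 50 or more; inconclusive = wells under 50 cells across six images, flagged as toxic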;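 also: per-cell ratio of nuclear to cytoplasmic median beta-catenin stain intensity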
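Signal – beta-catenin immunofluorescence imaging with DAPI · Test system – human HeLa cell line · Dosing – 5 µM primary single dose, 0.1% DMSO, 0.02–20 µM confirmation series · Measure – % activation, nuclear-to-cytoplasmic median beta-catenin signal ratio per cell · Incubation – 24 h compound exposure at 37°C, 5% CO2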
L major viab: Leishmania major promastigote growth inhibition, primary screen; Leishmania major promastigotes, resazurin fluorescence viability; inhibition, % at 10 µM; actives 9% (n = 200,000); AID 1063, 2008; in the data active = inhibition above about 50%;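 also: promastigotes grown with compound for 44 hours at 28 °C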
HSV replic up: enhancers of HSV replication in host cells, fold increase, host cell viability. HSV replication augmentation in cells. maximum fold increase. actives 0.005% (n = 220,000); in the data active = maximum fold increase above about 1.5; inconclusive = no clear call, values can overlap the other calls; tested in PC3 cells
Dynein confirm: dynein cargo transport inhibitors, GR-EGFP translocation, confirmation, imaging, high-content imaging, GR-EGFP cells; actives 69% (n = 1,000); 3617.4 GR-EGFP nuclear translocation imaging, dexamethasone-induced; calls only at 20 µM; shares compounds with Dynein transport;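 active = inhibition of receptor movement into the nucleus at or above a set limit in both runs, with normal cell brightness and cell count; inconclusive = limit reached in only one run, brightness and count normal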;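 also: dexamethasone at 1 µM final in well for 30 min; nuclear minus cytoplasmic GR-EGFP mean intensity difference in channel 2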
Hits are given with their value; - = inactive; ? = inconclusive; . = not tested or not shown; + = active, no number.

SMILES	MT stabilize HCS	Dynein transport	b-catenin transl	L major viab	HSV replic up	Dynein confirm
CC(=O)Cn1ncc(Br)c(Br)c1=O	-	-4.59	-	71.2	-	+
COc1ccc(Cl)cc1NC(=O)C(=O)NC1CCCCCC1	-	-	.	-	-	.
CCN(CC)c1ccc(/C=C2\CCC(/C=N/NC(=O)c3ccc(=O)n(C)c3)=C2N2CCOCC2)cc1	-	-	-	-	?	+
O=C(c1ccc2c(c1)OCO2)N1CCC(Cc2ccccc2)CC1	.	-	-	.	-	.
O=c1c(C(c2nnnn2C2CCCCC2)N2CCCCC2)coc2ccc(Cl)cc12 (stereo unspecified)	-	-4	-	62	-	+
O=C1C(Cl)=C(NS(=O)(=O)c2ccc([N+](=O)[O-])cc2)C(=O)c2ccccc21	.	-3.9	-	.	-	+
COc1ccc(-c2cc(N)n(S(=O)(=O)c3c(F)c(F)c(F)c(F)c3F)n2)cc1OC	-	-5.13	-	-	-	+
CCOC(=O)c1cc(=O)c2ccc(OCC(=O)Nc3ccccc3)cc2o1	.	-	-	.	-	.
CCCc1cc(NC(=O)CCl)n(-c2ccccc2)n1	-	-4	-	51	-	+
COC(=O)C(=Cc1ccccc1[N+](=O)[O-])C(=O)OC	.	-5.37	-	.	-	+
C/C(=N\O)c1ccc2c3c([nH]c2c1)CCCC3	-	-	.	-	-	.
O=C(/C=C/C=C/c1ccccc1)c1ccco1	.	-4.33	-	.	-	-
COc1ccc(/C=N/n2c(N)nc3ccccc32)cc1OC	-	-	-	-	-	.
CC(=O)Oc1ccc(OC(C)=O)c(SCCCCCCl)c1	-	-4.6	-	-	-	+
Cc1ccc(C2=NN(C(=O)CCl)C(c3cccs3)C2)o1 (stereo unspecified)	-	-4.1	-	90.3	-	+
CCOC(=O)C(NC(=O)c1cccc(Cl)c1)(Nc1sc2c(c1C(N)=O)CCC2)C(F)(F)F (stereo unspecified)	-	-4.5	-	-	?	+
COc1ccccc1NS(=O)(=O)c1cc([N+](=O)[O-])ccc1N/N=C/c1c(C)[nH]c2ccccc12	-	-	-	-	?	-
N#C/C(=C(/O)COC(=O)COc1cccc(Br)c1)c1nc2ccccc2[nH]1	.	-	-	.	-	.
Cc1cc(N2CCCC2)c(F)cc1/C=C\[N+](=O)[O-]	-	-	-	52.4	-	+
O=[N+]([O-])c1cccc(-c2cnc3ccccc3n2)c1	.	-	-	.	-	.
Cc1nc2ccccc2n1CC(=O)NCc1ccccc1	-	-	.	-	-	.
COc1cccc(-n2nc(C#N)c(Cl)cc2=O)c1	-	-6.2	-	100	-	+
CN(C)c1ncnc2c1ncn2C1OC(CO)C(O)C1O (stereo unspecified)	-	-	-	-	-	.
COC(=O)c1ccc2c(c1)C(C)(C)C(/C=C/c1ccc(O)cc1)=[N+]2C	41.0	-3.57	-	100.6	-	?
Cc1cccc2cc3c(N)c(C(=O)N4CCOCC4)sc3nc12	-	-	.	-	-	.
SMILES	MT stabilize HCS	Dynein transport	b-catenin transl	L major viab	HSV replic up	Dynein confirm
O=C(NCc1cccnc1)/C(=C\c1ccc(-c2cccc(Cl)c2)o1)S(=O)(=O)c1ccccc1	51.6	-4.3	-	100.3	-	+
CCCCCCc1cc2cc(C(=O)NC)c(=N)oc2cc1O	-	-7.5	.	58	?	+
COc1cccc(C2C(C#N)=C(N)Oc3cc(C)[nH]c(=O)c32)c1OC (stereo unspecified)	-	-	-	-	.	.
O=C(c1ccccc1)c1ccccc1N1C(=O)C=CC1=O	.	-4.4	-	.	-	+
COc1ccc(-n2ncc(Cl)c(Cl)c2=O)cc1	-	-6.8	-	82	-	+
CC(=O)N(C)Cc1ccc(C(=O)CCl)cc1	-	-	-	100.5	-	+
CCn1c(COc2ccc(Cl)cc2)nnc1SCC(=O)Nc1ccc2c(c1)OCO2	-	-	-	-	-	.
COc1cc(/C=C/C(=O)OCC(=O)N2CCN(C(=O)c3ccco3)CC2)ccc1O	-	-	-	-	-	.
Cc1ccccc1C(=O)N1CCC(C(=O)Nc2nccs2)CC1	-	-	-	-	-	.
COc1ccccc1N(CC(=O)N(CC(C)C)CC(C)C)S(=O)(=O)c1cccs1	-	-	-	-	-	.
CCOC(=O)c1[nH]c(C)c(C(=O)Nc2ccc(C)c(C)c2)c1C	-	-	-	-	-	.

Bioassay records deposited in PubChem by several laboratories.
